From ChEMBL document CHEMBL1134641, “Progress toward the development of a safe and effective agent for treating reentrant cardiac arrhythmias: synthesis and evaluation of ibutilide analogues with enhanced metabolic stability and diminished proarrhythmic potential” (2001)

Experiments:
[1] = system: Canis familiaris; test: Atrial effective refractory period (AERP) measured in canine just after inducing atrial flutter (AFL) termination by the compound at a dose of 0.6 umol/kg; format: functional, Canis lupus familiaris, Heart
[2] = system: Canis familiaris; test: Atrial effective refractory period (AERP) measured in canine just after inducing atrial flutter (AFL) termination by the compound at a dose of 12.0 uM/kg; format: functional, Canis lupus familiaris, Heart
[3] = system: Canis familiaris; test: Atrial effective refractory period (AERP) measured in canine just after inducing atrial flutter (AFL) termination by the compound at a dose of 7.2 uM/kg; format: functional, Canis lupus familiaris, Heart
[4] = system: Canis familiaris; test: QT interval measured in canine 24-h Infarction model at an cumulative intravenous dose of 0.24 uM/kg; format: functional, Canis lupus familiaris
Summary of the method: (§1)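 Dogs 24 h after two-stage LAD ligation. Compound in saline given iv in sequential doses (cumulative 0.24, 0.72, 2.4 µmol/kg); saline controls then given a single 2.4 µmol/kg iv dose. HR, IVR, BP, QT, spontaneous arrhythmias/min, ERPs and MAPD90 measured at baseline and 15 min after each dose. Means ± SEM, paired t-test, p≤0.05.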

[5] = system: Canis familiaris; test: QT interval measured in canine 24-h Infarction model at an cumulative intravenous dose of 0.72 uM/kg; format: functional, Canis lupus familiaris; summary of the method: as §1
[6] = species: Canis familiaris; test: QT interval measured in canine just after inducing atrial flutter (AFL) termination by the compound; format: functional, Canis lupus familiaris, Heart
Summary of the method: (§2)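 Conscious, sling-restrained dogs with chronically implanted electrodes, studied after 2 weeks of recovery. Sustained AFL (>5 min) induced. Compound in saline given iv every 5 min to cumulative 0.024-12.0 µmol/kg. At AFL termination, HR, QT (paced cycle length 300 ms), AERP and VERP measured. Measurements then taken 3 min after each further dose. Significance p≤0.05 vs baseline.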

[7] = system: Canis familiaris; test: QT interval measured in canine just after inducing atrial flutter (AFL) termination by the compound at a dose of 7.2 uM/kg; format: functional, Canis lupus familiaris, Heart; summary of the method: as §2
[8] = system: Canis familiaris; test: QT interval measured in canine just after inducing atrial flutter (AFL) termination by the compound at a dose of 9.6 uM/kg; format: functional, Canis lupus familiaris, Heart; summary of the method: as §2
[9] = system: Canis familiaris; test: Atrial effective refractory period (AEPR) measured in canine 24-h Infarction model at an cumulative intravenous dose of 2.4 uM/kg; format: functional, Canis lupus familiaris, Cardiac atrium
Summary of the method: (§3)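 Male mongrel dogs (16-22 kg) with LAD permanently ligated in two stages; studied 24 h later. […] given IV in sequential doses to cumulative 0.24, 0.72, 2.4 µmol/kg. Saline controls (n=8) received vehicle, then a single IV 2.4 µmol/kg dose at the end. Measurements taken at baseline and 15 min after each dose. Means ± SEM, paired t-test, p ≤ 0.05.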

[10] = species: Canis familiaris; test: Atrial effective refractory period (AERP) measured in canine just after inducing atrial flutter (AFL) termination by the compound; format: functional, Canis lupus familiaris, Heart
[11] = system: Canis familiaris; test: Heart Rate measured in canine just after inducing atrial flutter (AFL) termination by the compound at a dose of 9.6 uM/kg; format: functional, Canis lupus familiaris
[12] = system: Canis familiaris; test: Atrial MAPD90 measured in canine 24-h Infarction model at an cumulative intravenous dose of 0.72 uM/kg; format: functional, Canis lupus familiaris, Cardiac atrium; summary of the method: as §3
[13] = system: Canis familiaris; test: Number of canine in which sustained ventricular tachycardia (SVT) was observed in PES-induced arrhythmias at an single intravenous dose of 2.4 uM/kg; format: functional, Canis lupus familiaris, Cardiac ventricle
Summary of the method: (§4)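 Male mongrel dogs (16-22 kg) with LAD ligated in two stages, studied 24 h later. Programmed electrical stimulation at baseline and 15 min after each iv dose in saline (cumulative 0.24, 0.72, 2.4 µmol/kg). Saline controls then received a single 2.4 µmol/kg iv dose. Responses scored as NI (≤15 beats), NSVT (>15 beats, ends within 30 s), SVT (>30 s, needing pacing or cardioversion) or VF. A positive response was repeated.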

[14] = system: Canis familiaris; test: Number of canine in which ventricular fibrillation (VF) was observed in PES-induced arrhythmias at an cumulative intravenous dose of 0.24 uM/kg; format: functional, Canis lupus familiaris, Cardiac ventricle; summary of the method: as §4
[15] = system: Canis familiaris; test: Number of canine in which ventricular fibrillation (VF) was observed in PES-induced arrhythmias at an cumulative intravenous dose of 2.4 uM/kg; format: functional, Canis lupus familiaris, Cardiac ventricle; summary of the method: as §4
[16] = system: Canis familiaris; test: Number of canine in which ventricular fibrillation (VF) was observed in PES-induced arrhythmias at an single intravenous dose of 2.4 uM/kg; format: functional, Canis lupus familiaris, Cardiac ventricle; summary of the method: as §4
[17] = system: Canis familiaris; test: Spontaneous arrhythmias measured in canine 24-h Infarction model at a single intravenous dose of 2.4 uM/kg; format: functional, Canis lupus familiaris; summary of the method: as §1
[18] = system: Canis familiaris; test: Spontaneous arrhythmias measured in canine 24-h Infarction model at an cumulative intravenous dose of 2.4 uM/kg; format: functional, Canis lupus familiaris; summary of the method: as §1
[19] = system: Canis familiaris; test: Number of canine in which arrhythmias could not be induced at an cumulative intravenous dose of 0.72 uM/kg; format: functional, Canis lupus familiaris; summary of the method: as §4
[20] = system: Canis familiaris; test: Number of canine in which arrhythmias could not be induced at an cumulative intravenous dose of 2.4 uM/kg; format: functional, Canis lupus familiaris; summary of the method: as §4
[21] = system: Canis familiaris; test: Heart Rate measured in canine just after inducing atrial flutter (AFL) termination by the compound at a dose of 0.6 umol/kg; format: functional, Canis lupus familiaris
[22] = system: Canis familiaris; test: Heart Rate measured in canine just after inducing atrial flutter (AFL) termination by the compound at a dose of 12.0 uM/kg; format: functional, Canis lupus familiaris
[23] = system: Canis familiaris; test: Ventricular effective refractory (VEPR) period measured in canine 24-h Infarction model at an cumulative intravenous dose of 0.24 uM/kg; format: functional, Canis lupus familiaris, Heart
Summary of the method: (§5)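 Male mongrel dogs (16-22 kg) with LAD permanently ligated in two stages, studied 24 h after ligation. Compound given in saline (6.0 µmol/mL) as sequential intravenous doses to reach cumulative 0.24, 0.72 and 2.4 µmol/kg. VERP and other measurements taken at baseline and 15 min after each dose. Saline-dosed dogs served as controls. Results are means ± SEM, paired t-test, p ≤ 0.05.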

[24] = system: Canis familiaris; test: Ventricular effective refractory (VEPR) period measured in canine 24-h Infarction model at an cumulative intravenous dose of 0.72 uM/kg; format: functional, Canis lupus familiaris, Heart; summary of the method: as §5
[25] = system: Canis familiaris; test: Ventricular effective refractory (VEPR) period measured in canine 24-h Infarction model at an cumulative intravenous dose of 2.4 uM/kg; format: functional, Canis lupus familiaris, Heart; summary of the method: as §5
[26] = system: Canis familiaris; test: Ventricular effective refractory period ([…]) measured in canine just after inducing atrial flutter (AFL) termination by the compound at a dose of 0.24 umol/kg; format: functional, Canis lupus familiaris, Heart
Summary of the method: (§6)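 Conscious dogs, loosely restrained in a sling, with exteriorized electrode leads, studied 2 weeks after instrumentation. AFL was induced and counted as sustained if it lasted 5 min. Compound in saline given intravenously every 5 min to cumulative 0.024-12.0 µmol/kg. VERP was measured at AFL termination and 3 min after each dose. Results are means ± SEM versus baseline, p ≤ 0.05.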

[27] = system: Canis familiaris; test: Ventricular effective refractory period ([…]) measured in canine just after inducing atrial flutter (AFL) termination by the compound at a dose of 2.4 uM/kg; format: functional, Canis lupus familiaris, Heart; summary of the method: as §6
[28] = system: Canis familiaris; test: Ventricular effective refractory period ([…]) measured in canine just after inducing atrial flutter (AFL) termination by the compound at a dose of 7.2 uM/kg; format: functional, Canis lupus familiaris, Heart; summary of the method: as §6
[29] = system: Canis familiaris; test: Number of canine in which nonsustained ventricular tachycardia (NSVT) was observed in PES-induced arrhythmias at an cumulative intravenous dose of 0.72 uM/kg; format: functional, Canis lupus familiaris, Cardiac ventricle; summary of the method: as §4
[30] = system: Canis familiaris; test: Number of canine in which nonsustained ventricular tachycardia (NSVT) was observed in PES-induced arrhythmias at an cumulative intravenous dose of 2.4 uM/kg; format: functional, Canis lupus familiaris, Cardiac ventricle; summary of the method: as §4
[31] = system: Canis familiaris; test: Ventricular MAPD90 measured in canine 24-h Infarction model at an cumulative intravenous dose of 2.4 uM/kg; format: functional, Canis lupus familiaris, Heart; summary of the method: as §1

## CCN(CCCCCC(C)(C)F)CCC[C@H](O)c1ccc(NS(C)(=O)=O)cc1.O=C(O)/C=C/C(=O)O
[1]
  AERP: 153 ms
[2]
  AERP: 164 ms
[3]
  AERP: 162 ms
[4]
  QT interval: 211 ms
[5]
  QT interval: 218 ms
[6]
  QT interval: 202 ms
[7]
  QT interval: 205 ms
[8]
  QT interval: 204 ms
[9]
  AERP: 194 ms
[10]
  AERP: 149 ms
[11]
  HR: 114 beats min-1
[12]
  Atrial MAPD90: 146 ms
[13]
  No. of canine: 1
[14]
  No. of canine: 0
[15]
  No. of canine: 0
[16]
  No. of canine: 0
[17]
  PVCs: 53 number min-1
[18]
  PVCs: 73 number min-1
[19]
  No. of canine: 9
[20]
  No. of canine: 10
[21]
  HR: 111 beats min-1
[22]
  HR: 122 beats min-1
[23]
  VERP: 162 ms
[24]
  VERP: 170 ms
[25]
  VERP: 185 ms
[26]
  VERP: 142 ms
[27]
  VERP: 143 ms
[28]
  VERP: 140 ms
[29]
  No. of canine: 0
[30]
  No. of canine: 1
[31]
  Ventricular MAPD90: 185 ms
